Bioassay records deposited in PubChem BioAssay by Broad Institute.
In the library only some 3.3% were active in any assay of this set; here they are far more common.
Statin myotox sup = suppressors of statin myotoxicity in C2C12 myotubes, primary screen, cell-based, single point, plate reader; 330,000 tested, 0.78% active; C2C12 myotubes + simvastatin, ATP luminescence, 48 h; scaled: DMSO 0, geranylgeraniol control 100; AID 602340, 2012; rescue of ATP level, % at 7.49 µM;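 active = mean ATP rescue above about 67%, or every replicate alone reaching that limit, limit read from the data, passing the limit was not always enough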;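 note: myotubes were challenged with 10 µM simvastatin during compound exposure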
E-sel inducer = E-selectin induction in HUVECs, primary screen, imaging, HUVEC, immunofluorescence imaging, single point; activation, % at 7.58 µM; 260,000 tested, 0.37% active; normalized: neutral wells 0, TNF-alpha wells 100; AID 686992, 2013;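 active = mean E-selectin-positive cell signal at least 10% of the positive control, reached in at least 60% of replicates, without over 20% cell loss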
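Test system: HUVEC; input: 3,000 HUVEC/well; measured by: immunofluorescence imaging; read-out: % PE-positive cells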
PglD DTNB = C. jejuni PglD acetyltransferase inhibitors, primary screen, biochemical, DTNB colorimetric, single point. purified PglD enzyme, DTNB colorimetric CoA detection. inhibition, % at 12.5 µM. 360,000 tested, 0.098% active. AID 602405, 2012; in the data active = inhibition above about 16%, passing the limit was not always enough
FGF22 binding = binders of human FGF22 protein, primary screen, FGF22 synaptogenesis inhibitor project, biophysical, thermal shift, single point; Fibroblast growth factor 22 (Homo sapiens), Q9HCT0; 340,000 tested, 1.5% active; activity (Tm shift, normalised), % at 9.99 µM; recombinant FGF22 thermal shift, SYPRO orange fluorescence; percent of sucrose octasulfate shift, DMSO zero;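 active = mean Tm shift, scaled 0 neutral to 100 positive control, at about 1.3% or above, every replicate too, limit read from the data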
Target sequence (Q9HCT0 whole entry, looked up): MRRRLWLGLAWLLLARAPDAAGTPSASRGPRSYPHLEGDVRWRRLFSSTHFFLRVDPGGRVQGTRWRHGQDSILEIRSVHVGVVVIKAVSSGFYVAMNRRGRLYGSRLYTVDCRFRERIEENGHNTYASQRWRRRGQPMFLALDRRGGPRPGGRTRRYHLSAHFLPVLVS
DENV2 CPE rescue = inhibitors of DENV2 cytopathic effect, primary screen, cell-based, plate reader, single concentration; DENV2-infected cells, cytopathic effect rescue; CPE inhibition, % at 9.99 µM; 350,000 tested, 1.7% active; in the data active = CPE inhibition above about 20%, passing the limit was not always enough; tested in BHK-21 cells
XiGFP reactiv = activators of inactive X chromosome reactivation, primary screen, imaging, XiGFP fibroblasts, GFP high-content imaging, set 2 | XiGFP mouse fibroblasts, % GFP-positive cells imaging, 3 d; cells co-treated with 5-aza-dC sensitizer; scaled so ellipticine positive control = 100% | activation, % at 7.58 µM | 360,000 tested, 0.055% active | AID 743238, 2013;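 active = mean normalized replicate activation at least 10% and every replicate at or above 10%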
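System: XiGFP fibroblasts, SV40-immortalized. Medium: DMEM plus 5-aza-dC sensitizer. Doses: single point. Timing: 3 d treatment, 15 min room-temperature fixation. Control set: ellipticine 6 µM.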
A number is an active result; n = inactive; x = no result given.

SMILES	Statin myotox sup	E-sel inducer	PglD DTNB	FGF22 binding	DENV2 CPE rescue	XiGFP reactiv
COc1ccc(-c2cc3c(nn2)-c2ccccc2C3=O)cc1	n	x	n	43	n	n
Cc1ccc(C(=O)NCc2ccc3c(c2)OCO3)cc1	n	x	n	n	n	n
CN(C)CC#Cc1ccc([C@H]2[C@H]3CN(C(=O)C4CC4)CCCCN3[C@H]2CO)cc1	x	x	n	n	n	x
CN(C)CCCNC(=O)[C@H]1[C@H](CO)[C@H]2Cn3c(cccc3=O)[C@@H]1N2CC1CC1	n	n	n	n	n	n
O=C(NC1CCCC1)C1C(c2ccc(C(F)(F)F)cc2)=Nc2ccccc2N1C(=O)c1ccco1 (configuration not stated)	x	n	x	n	n	n
C[C@@H]1CN([C@H](C)CO)C(=O)c2c(c3ccccc3n2C)-c2ccccc2CO[C@@H]1CN(C)Cc1cccc2c1OCCCO2	x	n	x	n	28	n
FC(F)(F)c1nc2ccccc2n2c(-c3ccc(Cl)cc3Cl)nnc12	83.9	x	n	x	x	x
O=C(C1CC1)N1CC[C@H]2[C@H](CO)Nc3ccc(-c4cccc(F)c4)cc3[C@H]21	n	n	n	n	32	n
CC(C)Cn1c(NCCO)nc2ccccc21	93.3	n	n	x	x	x
Cc1ccc(S(=O)(=O)NCC(=O)OCC(=O)c2cccs2)cc1	124.8	x	n	x	x	x
COc1ccc(CN(C)Cc2c(O)ccc3cc(Br)ccc23)cc1OC	n	x	n	1.7	n	n
CCCc1cn(CC[C@H]2CC[C@H](NC(=O)C3CCC3)[C@H](CO)O2)nn1	n	n	n	n	n	n
CCOc1c(S(=O)(=O)N2CCCC2)ccc(Cl)c1Cl	122	x	n	x	x	x
COc1cc(C)ccc1OCc1cc(C(=O)NCCN2CCCC(O)C2)no1 (configuration not stated)	n	n	n	n	62.5	n
C[C@@H]1CN([C@H](C)CO)C(=O)Cc2cc(NS(=O)(=O)c3ccc(F)cc3)ccc2O[C@H]1CN(C)S(=O)(=O)c1ccc(Cl)cc1	n	29	n	n	n	n
CCOC(=O)NC(C)N1C(=O)C2C3C=CC(C3)C2C1=O (configuration not stated)	x	x	x	44	n	n
CCC(=O)N(C)C[C@H]1Oc2ncc(C#CCc3ccccc3)cc2C(=O)N([C@H](C)CO)C[C@@H]1C	n	n	n	n	n	n
CCC(C)(C)NC(=O)CN(C(=O)c1csnn1)c1cccc2c1CCCC2	n	n	x	n	n	n
Cc1cccc(N2CCN(C(=O)C3CCN(S(=O)(=O)c4c(C)noc4C)CC3)CC2)c1C	n	x	n	n	n	n
CNC(=S)N/N=C/C1=CCC2CC1C2(C)C (configuration not stated)	x	x	x	n	x	n
CCOC(=O)N1CCN(C(=O)COc2ccc(S(=O)(=O)NC3CCCCC3)cc2C)CC1	116	x	x	x	x	x
C[C@@H]1CN([C@@H](C)CO)C(=O)c2cc(NS(=O)(=O)c3ccc(Cl)cc3)ccc2O[C@@H](C)CCCCO[C@@H]1CN(C)C(=O)c1ccccc1	x	n	n	n	n	n
COc1cc(NC(=O)CN(C)S(=O)(=O)c2ccc3c(c2)CC(C)N3C(C)=O)cc(OC)c1OC (configuration not stated)	109.4	x	n	n	n	n
